Laboratory results from the RNAGym collection of RNA variant scans (doi:10.1126/science.aae0568).
Fewer inactive variants are shown than the library holds.

B1: tRNA (parent)
chain: GUUCCGUUGGCGUAAUGGUAACGCGUCUCCCUCCUAAGGAGAAGACUGCGGGUUCGAGUCCCGUACGGAACG

Variants of: B1
Experiment: yeast fitness relative to wild type (ratio to wild type); higher = fitter; tRNA-Arg(CCU), competitive growth, 37 C, YPD
Procedure, shortened: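 For this measurement, the tRNA-Arg(CCU) gene was varied by chemical synthesis at a 3% per-site mutation rate across 69 sites, and each variant was placed at the native genomic locus in Saccharomyces cerevisiae. The pooled strains went through a 24-hour competition in YPD at 37°C in six parallel replicates, with amplicons from start and end populations read by 100-nucleotide paired-end sequencing. Darwinian fitness relative to wild type followed from the change in each genotype's frequency. Genotypes needed ≥ 100 starting reads, and estimates < 0.5 were set to 0.5.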
Variant C31U G39C A40U has a yeast fitness of 0.838.
With C31A C60G the yeast fitness was 0.516.
C30U G52A gave a yeast fitness of 0.785.
In the case of C30U G48C A65G, the yeast fitness is reported as 0.606.
C31A G68U A69C showed a yeast fitness of at most 0.5.
For C31A G38C A43C C46G, the yeast fitness was 0.672.
C30U G38A G68C showed a yeast fitness of 0.574.
With C31G C46U the yeast fitness was 0.998.
Work on C31U C60U C61G yielded a yeast fitness of at most 0.5.
C31U A42G G58A gave a yeast fitness of 0.716.
In the case of C31G G41A G52C C60U C62G C66G, the yeast fitness is reported as 0.539.
Work on C31U A57C C66U yielded a yeast fitness of 0.663.
Variant C31U G38C G52C has a yeast fitness of at most 0.5.
Variant C30U G51A C66U A70C has a yeast fitness of at most 0.5.
C31G C34U A40C G50A C55G C62A gave a yeast fitness of at most 0.5.
Variant C31G G50C G58C has a yeast fitness of 0.571.
For C30U U47A G67C A70U, the yeast fitness was at most 0.5.
C31A A37G G38A A40G showed a yeast fitness of at most 0.5.
In the case of C31A A40U U53G G56C C62G A70C, the yeast fitness is reported as at most 0.5.
C31U A40C C49U G52A gave a yeast fitness of at most 0.5.
In the case of C31A G51A, the yeast fitness is reported as 0.603.
C31U G39A A45C showed a yeast fitness of 0.677.
Variant C31A C66G has a yeast fitness of 0.615.
C31G C33U U53C U54G C55A gave a yeast fitness of at most 0.5.
C31U A40U A45U gave a yeast fitness of 0.618.
C31U A57C showed a yeast fitness of 0.574.
Work on C31U A42G C62U A69C yielded a yeast fitness of 0.542.
Work on C30U C66U A69U yielded a yeast fitness of 0.602.
Variant C30U U35A G63C A65U has a yeast fitness of at most 0.5.
For C30U U35A G63C A65C, the yeast fitness was at most 0.5.
For C31U A40G G48C, the yeast fitness was 0.559.
With C30U G38C A65G the yeast fitness was 0.53.
Variant C31G C33G G67A has a yeast fitness of at most 0.5.
C31U C49U U64A showed a yeast fitness of 0.685.
Variant C31G U47G U53G C61U G68A has a yeast fitness of at most 0.5.
In the case of C30U C66G A70G, the yeast fitness is reported as at most 0.5.
With C30U G39A C62U G68C the yeast fitness was 0.571.
For C31G G48A C55A C62A, the yeast fitness was at most 0.5.
Work on C31U A42G G63C C66U yielded a yeast fitness of at most 0.5.
For C31G C62A, the yeast fitness was 0.607.
Variant C30U G38C A57G has a yeast fitness of at most 0.5.
C30U G58A C61G G68C A70U gave a yeast fitness of at most 0.5.
C31G C55A A57U U59C C60U showed a yeast fitness of at most 0.5.
For C31A U32C U53C C60G, the yeast fitness was at most 0.5.
For C31G A40G A45C U47C U53A A70U, the yeast fitness was at most 0.5.
C31G U32G A37U A65U showed a yeast fitness of at most 0.5.
Work on C31A A42C C46U yielded a yeast fitness of 0.592.
With C31A G48A C66U the yeast fitness was 0.646.
In the case of C30U G38C C55G C61U, the yeast fitness is reported as at most 0.5.
C31A A65U gave a yeast fitness of 0.725.
With C31G A42G the yeast fitness was 0.721.
With C31U C49A the yeast fitness was 0.783.
In the case of C31U C49G, the yeast fitness is reported as 0.914.
Work on C31G C61U yielded a yeast fitness of 0.834.
Variant C31G C46U A65U has a yeast fitness of 0.789.
Variant C31A A37G C55U A57G has a yeast fitness of 0.531.
C31G G48C showed a yeast fitness of 0.811.
Variant C31A A37C U47C G67A has a yeast fitness of at most 0.5.
In the case of C31A C33U G41C U47C G67C, the yeast fitness is reported as at most 0.5.
For C31G G44C U53C A65U A70G, the yeast fitness was at most 0.5.
In the case of C31A C33G, the yeast fitness is reported as 0.569.
Work on C31A G38C G44A A65G yielded a yeast fitness of 0.534.
For C30U G63C A69U, the yeast fitness was 0.527.
In the case of C31U C33G G50C, the yeast fitness is reported as 0.508.
Variant C31G A43U C46G A70U has a yeast fitness of 0.527.
With C31G U53C U54G the yeast fitness was at most 0.5.
In the case of C31U A37U U54A, the yeast fitness is reported as 0.514.
C31A U35C G41A showed a yeast fitness of at most 0.5.
C31G G51C A70U showed a yeast fitness of 0.561.
C31G G51C A70G gave a yeast fitness of at most 0.5.
C31U C60G A70G gave a yeast fitness of 0.675.
C31A C60A A65U showed a yeast fitness of 0.619.
For C31U C61U G68C, the yeast fitness was at most 0.5.
Variant C30U G44A A65C has a yeast fitness of 0.553.
With C31G C34U A40C C60A C61A G63A the yeast fitness was at most 0.5.
C31G C61G C62G showed a yeast fitness of 0.514.
C30U C66U gave a yeast fitness of 0.777.
C31U C34G C49U G52A A69U showed a yeast fitness of at most 0.5.
Variant C30U G51C G58C has a yeast fitness of at most 0.5.
For C31G A45U U47A, the yeast fitness was 0.521.
Work on C31A G39C C66U yielded a yeast fitness of at most 0.5.
C31A G39A G48A C61U A65C showed a yeast fitness of 0.5.
C31G C33G A57C showed a yeast fitness of at most 0.5.
Work on C31G C33U C61U yielded a yeast fitness of at most 0.5.
C31U C33A A43U G48A U53A gave a yeast fitness of at most 0.5.
Work on C31G U35C yielded a yeast fitness of 0.823.
With C31U A42C the yeast fitness was 1.17.
For C31G A37U, the yeast fitness was 0.728.
In the case of C30U G39A A40G G67A, the yeast fitness is reported as at most 0.5.
With C31G G67U the yeast fitness was 0.655.
Variant C31A G67C has a yeast fitness of 0.846.
With C31A G67U the yeast fitness was 0.755.
Work on C31G C33G G63A yielded a yeast fitness of at most 0.5.
With C31U A40C C55G G68A A69U the yeast fitness was 0.581.
Work on C31G C33G yielded a yeast fitness of 0.565.
With C31G C33U the yeast fitness was 0.673.
C30U U59G gave a yeast fitness of 0.898.
Work on C31U G39C G52C yielded a yeast fitness of at most 0.5.
In the case of C31U C33U C34G A40C G63A, the yeast fitness is reported as at most 0.5.
For C31G G44C G67C, the yeast fitness was at most 0.5.
For C31G U54C C55G U64C, the yeast fitness was at most 0.5.
With C31G A45C C49A the yeast fitness was 0.807.
C31G G44A G51C A65G gave a yeast fitness of 0.537.
Variant C31G C55G A65C has a yeast fitness of at most 0.5.
C31G G38U showed a yeast fitness of 0.804.
For C31A C33U C55G, the yeast fitness was at most 0.5.
For C31A G50C, the yeast fitness was 0.566.
For C31G C34A C55U U59C, the yeast fitness was at most 0.5.
In the case of C31G G56A, the yeast fitness is reported as 0.98.
In the case of C31G G56U, the yeast fitness is reported as 0.723.
For C31U C33U, the yeast fitness was 0.723.
C31U C33G showed a yeast fitness of 0.785.
C31U C33U A42C showed a yeast fitness of 0.562.
Work on C31G G41A G52C C60U C62G yielded a yeast fitness of 0.53.
With C31G U59A A65U C66A the yeast fitness was at most 0.5.
For C30U U54A G68C, the yeast fitness was at most 0.5.
Variant C30U G48A has a yeast fitness of 0.861.
Work on C30U G52C C66G yielded a yeast fitness of 0.707.
With C31A A36U U53A the yeast fitness was at most 0.5.
Work on C31A C34G yielded a yeast fitness of at most 0.5.
Variant C31A C34U has a yeast fitness of 0.555.
C31A G56A A65G C66A G68C showed a yeast fitness of 0.562.
Work on C30U U47C C66U yielded a yeast fitness of 0.577.
For C31G G41A A43C G51C, the yeast fitness was 0.562.
Variant C31G C33G A57U A65U has a yeast fitness of at most 0.5.
Variant C31G A45G U54C G56U has a yeast fitness of at most 0.5.
C31U C33U A37C gave a yeast fitness of at most 0.5.
Work on C31A A37G yielded a yeast fitness of 0.672.
With C31A A37C the yeast fitness was 0.665.
Work on C31A A37U G67C yielded a yeast fitness of 0.575.
Variant C31G U32C has a yeast fitness of 0.754.
C31A A43C showed a yeast fitness of 0.832.
Variant C31G A36C G50A C62U G68A A69C has a yeast fitness of at most 0.5.
In the case of C30U U32A A36U A37U C62U A69U, the yeast fitness is reported as at most 0.5.
For C31A G38A C46U A69U, the yeast fitness was at most 0.5.
In the case of C31U A40G G48A A70U, the yeast fitness is reported as 0.533.
Variant C31G C33U A37C C61U A65U has a yeast fitness of at most 0.5.
Variant C31G G63A has a yeast fitness of 0.848.
C31U C34G C49U G52A showed a yeast fitness of 0.725.
In the case of C31G U59A, the yeast fitness is reported as 0.779.
C31A G44C G63A gave a yeast fitness of at most 0.5.
Variant C31A A40U C46A has a yeast fitness of 0.555.
Variant C31U C34G G67A has a yeast fitness of 0.539.
C31U A45U gave a yeast fitness of 1.12.
C31U A45C gave a yeast fitness of 1.25.
With C31G G58C C62U the yeast fitness was 0.838.
C31G A40U C60G G67A showed a yeast fitness of at most 0.5.
Work on C30U U53G A69U yielded a yeast fitness of at most 0.5.
In the case of C31A A37C G58C, the yeast fitness is reported as 0.521.
C31U A70U showed a yeast fitness of 1.04.
Variant C31G C34G A57C has a yeast fitness of 0.685.
C30U G38C U64C A65G showed a yeast fitness of at most 0.5.
For C30U G44A G56A, the yeast fitness was at most 0.5.
C31A U54C U64A gave a yeast fitness of at most 0.5.
C31A A43U G63A A70C showed a yeast fitness of at most 0.5.
Work on C31G G41A G63U yielded a yeast fitness of 0.609.
C31U A43G showed a yeast fitness of 1.06.
For C31G A45G U47A, the yeast fitness was 0.893.
For C31U C34U G50A G52A A57G G67C, the yeast fitness was at most 0.5.
Variant C31U A37U A70U has a yeast fitness of 0.558.
Work on C31G G44A U47A G51C C66U yielded a yeast fitness of at most 0.5.
For C30U G44C, the yeast fitness was 0.662.
In the case of C31A G51C C55G A57U, the yeast fitness is reported as at most 0.5.
In the case of C31U C33U A37G A57C, the yeast fitness is reported as at most 0.5.
With C31A A40C G52A C61A the yeast fitness was 0.528.
In the case of C30U G48C G68C, the yeast fitness is reported as 0.636.
C31G U35C C66U showed a yeast fitness of 0.558.
